High-throughput results as filed in PubChem BioAssay.
TAAR1 agonist: human TAAR1 agonists, primary screen, Fluo-8 calcium fluorescence, CHO RD-HGA16 cells | vehicle wells 0%, saturating PEA agonist 100% | actives 0.99% (n = 360,000) | activation, % at 3 µM | AID 624467, 2012 | Trace amine-associated receptor 1 (Homo sapiens), Q96RJ0;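 active = activation above the mean activation of all test compounds in the run plus 3 SD, cut at about 38% in these data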
Target sequence (Q96RJ0 whole entry, looked up): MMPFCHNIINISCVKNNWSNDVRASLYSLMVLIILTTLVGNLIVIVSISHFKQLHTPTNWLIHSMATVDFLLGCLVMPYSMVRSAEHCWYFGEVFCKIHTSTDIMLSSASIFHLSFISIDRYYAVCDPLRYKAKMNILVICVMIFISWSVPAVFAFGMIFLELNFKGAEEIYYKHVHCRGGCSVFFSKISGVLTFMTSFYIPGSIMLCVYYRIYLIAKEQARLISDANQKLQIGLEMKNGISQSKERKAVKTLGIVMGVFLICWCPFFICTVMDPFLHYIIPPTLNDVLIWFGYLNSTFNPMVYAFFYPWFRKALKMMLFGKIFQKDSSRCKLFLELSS
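System: CHO-derived RD-HGA16 cells with stable Gα16 and human TAAR1. Times: 17-24 h plating, Fluo-8 75 min 37 °C, 30 min RT. Measured by: calcium-sensitive Fluo-8 signal, excitation 470-495, emission 515-575 nm. Read-out basis: % activation relative to PEA EC100 response. Control set: DMSO and PEA EC100. Repeats: no replicates (n 1).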
TAAR1 antagonist: human TAAR1 antagonists, primary screen, Fluo-8 calcium fluorescence, CHO RD-HGA16 cells; AID 624466, 2012; inhibition, % at 3 µM; actives 1.5% (n = 360,000); Trace amine-associated receptor 1 (Homo sapiens), Q96RJ0; antagonist;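 active = inhibition above a per-plate cutoff, the mean inhibition of test compounds on that plate plus 3 SD, cut at about 49% in these data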;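 also: 0% = DMSO plus EC80 beta-PEA response and 100% = DMSO alone without agonist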
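Test system: hTAAR1-expressing CHO RD-HGA16 cells, Gα16-coupled; Probe or stimulus: EC80 β-phenethylamine stimulus; Compound dosing: single nominal final test compound concentration of 3 µM; Timing: 140 s kinetic read after compound, 140 s after agonist; Signal: Fluo-8 calcium-sensitive fluorescence; Measure: % inhibition of agonist calcium response; Controls: DMSO and EC80 PEA controls.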
OXTR agonist: human OXTR agonists, primary screen, fluorescence, CHO-OTR cells, Fluo-8 calcium; Fluo-8 calcium fluorescence; normalized: DMSO 0%, oxytocin 100%; activation, % at 3 µM; actives 0.32% (n = 320,000); AID 2435, 2010;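 active = activation above the mean of all tested compounds plus 3 SD, cutoff set per screening run, cut at about 20% in these data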;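 also: peak over basal fluorescence ratio from a 100 s FLIPR kinetic read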
V1aR counter: agonists of human V1a receptor, primary screen, counter-screen for OXTR agonist project, fluorescence, CHO-V1R cells; actives 0.25% (n = 320,000); Vasopressin V1a receptor (Homo sapiens), P37288; Fluo-8 calcium fluorescence, agonist mode; 0% DMSO, 100% 3 nM vasopressin; activation, % at 3 µM; AID 2797, 2010;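 active = activation above the mean activation of all tested compounds plus 3 SD, per screening run, cut at about 20% in these data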;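 also: signal is peak over basal fluorescence ratio across a 100 second FLIPR read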
Target sequence (P37288 whole entry, looked up): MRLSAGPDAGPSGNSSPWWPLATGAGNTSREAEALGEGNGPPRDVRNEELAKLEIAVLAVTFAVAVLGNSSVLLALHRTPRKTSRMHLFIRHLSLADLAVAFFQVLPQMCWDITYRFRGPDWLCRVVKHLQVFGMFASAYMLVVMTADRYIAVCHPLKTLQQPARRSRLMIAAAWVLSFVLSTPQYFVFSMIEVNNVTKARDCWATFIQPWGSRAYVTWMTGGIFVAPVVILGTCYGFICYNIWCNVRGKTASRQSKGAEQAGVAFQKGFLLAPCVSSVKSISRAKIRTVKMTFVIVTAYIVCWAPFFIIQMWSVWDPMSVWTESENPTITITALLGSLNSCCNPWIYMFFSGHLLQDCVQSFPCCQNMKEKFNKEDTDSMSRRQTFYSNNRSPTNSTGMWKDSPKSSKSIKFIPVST
OXTR potentiator: human OXTR potentiators, primary screen, fluorescence, CHO-OTR cells, Fluo-8 calcium. activation, % at 3 µM. AID 2445, 2010. Fluo-8 calcium fluorescence, potentiator mode; 0% = oxytocin EC15, 100% = EC100. actives 0.061% (n = 320,000). Oxytocin receptor (Homo sapiens), P30559;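 active = activation above that plate's cutoff, the mean activation of tested compounds plus 3 SD, cut at about 6.6% in these data, passing the limit was not always enough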;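 also: 100% uses oxytocin at 75 nM as the full agonist control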
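Material: CHO-OTR cells, human receptor; compound dosing: single dose, 3.0 µM nominal final compound concentration; schedule: 6 min compound pre-incubation at room temperature, 100 s kinetic read; measured by: kinetic Fluo-8 calcium fluorescence; read-out basis: % activation vs EC15 and EC100 oxytocin; controls: EC15 oxytocin alone as 0%, 75 nM oxytocin as 100%; replicates: singlicate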
OXTR pot cf: human OXTR potentiators, confirmation, fluorescence, CHO-OTR cells, triplicate; Fluo-8 calcium fluorescence, potentiation; scaled from low-dose to maximal oxytocin; activation, % at 3 µM; 180 tested, under 10 active; shares compounds with OXTR potentiator;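 active = mean percent activation over triplicates above a cutoff set from solvent-only control plates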;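 also: compounds tested in the presence of an EC15 dose of oxytocin; 0% = EC15 oxytocin with DMSO and 100% = EC100 oxytocin with DMSO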
TAAR1 ag conf: human TAAR1 agonists, retest of hits, confirmation, Fluo-8 calcium fluorescence, CHO RD-HGA16 cells; shares compounds with TAAR1 agonist; scaled: DMSO 0%, maximal phenethylamine 100%; activation, % at 3 µM; actives 82% (n = 2,400); AID 651783, 2012;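 active = activation above a cutoff set at the run's mean compound activation plus 3 SD, cut at about 39% in these data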
Ga16 nonsel ag: nonselective calcium mobilization agonists, CHO-Ga16 cells, counter-screen for hTAAR1 agonist project, cell-based, fluorescence, CHO-Ga16 parental line | shares compounds with TAAR1 agonist | Fluo-8 calcium fluorescence; normalized to maximal ATP response, DMSO zero | activation, % at 3 µM | actives 50% (n = 2,400) | AID 651787, 2012;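 active = activation above the run cutoff, the mean activation over all tested wells plus 3 SD, cut at about 12% in these data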;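 also: 0% = DMSO wells and 100% = maximal ATP response on the peak over basal ratio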
TAAR1 desensitize: TAAR1 desensitization by agonist hits, confirmation, counter-screen for TAAR1 agonist project, cell-based, fluorescence, tachyphylaxis. shares compounds with TAAR1 agonist. CHO RD-HGA16 hTAAR1, Fluo-8 calcium, beta-PEA response inhibition. inhibition, % at 3 µM. actives 46% (n = 2,400). AID 651951, 2012;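 active = inhibition above the run cutoff, the mean inhibition of all test compounds plus 3 SD, cut at about 49% in these data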;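 also: beta-PEA stimulus applied at its EC80; loss of beta-PEA calcium signal after compound pretreatment read as receptor desensitization; 0% = DMSO with beta-PEA at EC80 and 100% = DMSO alone without agonist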
Ga16 nonsel ant: inhibition of ATP-evoked calcium response in CHO-Ga16 cells, counter-screen for TAAR1 agonist project, cell-based, fluorescence; shares compounds with TAAR1 agonist; CHO-Ga16 ATP-induced calcium, Fluo-8 fluorescence; inhibition, % at 3 µM; actives 39% (n = 2,400); AID 651952, 2012;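 active = inhibition above the plate's mean compound inhibition plus 3 SD, computed per plate, cut at about 22% in these data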;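 also: 0% = EC80 ATP with DMSO and 100% = DMSO wells without ATP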
An asterisk follows results filed as active; . = no result shown. Only some compounds are listed: those with a hit (about 2.3% of all), similar ones and a draw of the others.

SMILES	TAAR1 agonist	TAAR1 antagonist	OXTR agonist	V1aR counter	OXTR potentiator	OXTR pot cf	others
Cc1ccc(-n2nc(C(=O)c3ccccc3)n3c(=O)c(Cc4ccccc4)nnc23)cc1	8	-1	-1	-2	9.9*	0
C=CCN(c1ccccc1)S(=O)(=O)c1cccc(C(=O)N2CC(C)CC(C)C2)c1 (stereo not drawn)	4	-2	-1	3	-14	.
O=C(O)c1ccc(-c2nnn(Cc3ccccc3F)n2)cc1	-4	-22	2	2	7.6*	-4
CN(C)c1nnnn1-c1ccccc1Oc1ncc(C(F)(F)F)cc1Cl	3	10	0	1	0	.
C[C@H]1COC(=O)[C@@H](Cc2ccc(F)cc2)C/C=C\C[C@@H](CC(=O)NCCO)C(=O)N1	8	9	2	1	14*	-3
COCCCNc1c2c(nc3nnnn13)CCCC2	1	-19	2	1	13*	-2
O=C(CC1SC(=Nc2cccc3ccccc23)N(Cc2ccccn2)C1=O)Nc1ccccc1Br (stereo not drawn)	2	-34	2	2	-6	.
Cc1ccc(NC(=O)CCS(=O)(=O)c2ccccc2)cc1S(=O)(=O)N1CCOCC1	5	-13	2	1	11*	-1
CCOc1ccc(-c2c(C(=O)N/N=C/c3ccc(Cl)cc3)nnn2-c2nonc2N)cc1	107*	26	7	11	23*	11*	TAAR1 ag conf=113*;Ga16 nonsel ag=70*;TAAR1 desensitize=45;Ga16 nonsel ant=13
CCCn1c(=O)n(C)c(=O)c2c(SCC(=O)NCC(c3ccccc3)N(C)C)nc(CC(C)C)nc21 (stereo not drawn)	-2	-7	-2	0	-10	.
COc1cccc(CNc2nc3cc(-c4cccc(C(F)(F)F)c4)sc3c(=O)n2C)c1	0	-1	.	.	.	.
CCc1ccc(NC(=O)Cc2ccc(NC3=NC4CS(=O)(=O)CC4S3)cc2)cc1 (stereo not drawn)	5	-33	0	0	8.3*	-4
Nc1nc(CN2CCCCCC2)nc(Nc2ccccc2)n1	6	-17	0	-1	-11	.
O=C(Cn1ncc2ccccc21)N1CCc2ccccc21	1	-13	-1	0	12*	-6
COc1ccc([N+](=O)[O-])cc1-n1cccc1	-1	-11	0	0	13*	-7
CC1CN(C(=O)CSc2nnc(NC(=O)NC(C)(C)C)s2)CC(C)O1 (stereo not drawn)	0	-19	0	0	2	.
O=C(Nc1ccc(Cl)cn1)c1cccc(F)c1	3	-21	-1	-1	-12	.
Cn1c(SCC(=O)Nc2cccc(F)c2)nc2c(c1=O)SCC2	2	18	4	7	-10	.
Cc1ccc(N2CN(Cc3ccco3)CNC2=S)cc1	7	2	0	-1	11	.
Cn1c(=O)c2c(nc(Br)n2CC(=O)C23CC4CC(CC(C4)C2)C3)n(C)c1=O	18	30	-1	0	10*	-4
Cc1ccc(C)c(NC(=O)CCN2C(=O)C3CC=CCC3C2=O)c1 (stereo not drawn)	16	3	1	1	15*	-3
CCOc1ccccc1Oc1c(C)oc2cc(OC(=O)c3ccco3)ccc2c1=O	8	-1	-1	0	13*	1
COc1cc(/C=C2/S/C(=N/S(=O)(=O)Cc3ccccc3)NC2=O)c([N+](=O)[O-])cc1OC	-1	-11	2	1	13*	-4
C/C(=N/NC(=O)CNC(=O)c1ccccn1)c1cccc([N+](=O)[O-])c1	7	11	1	1	12*	-3
O=C(NCCCc1ccccc1)[C@@H]1Cc2ccccc2CN1	18	-1	2	2	5	.
SMILES	TAAR1 agonist	TAAR1 antagonist	OXTR agonist	V1aR counter	OXTR potentiator	OXTR pot cf	others
O=c1cc(-c2c(F)c(F)c(F)c(F)c2F)oc2c(F)c(F)c(F)c(F)c12	.	.	-2	-1	19*	11*
CC1CCc2nn(CC(=O)NCc3ccco3)cc2C1 (stereo not drawn)	1	-14	-1	1	13*	-3
Cc1nnc(NC(=O)c2cc(-c3ccncc3)nc3c(C)cccc23)s1	0	-29	-1	-1	15*	5
O=C(N/C(=C/c1ccc(F)cc1)C(=O)N1CCCCC1)c1ccco1	0	1	0	1	-5	.
CCNc1nc(NC(C)C)nc(N(C)C#N)n1	2	6	-1	1	13*	3
CCCNC(=O)CS(=O)(=O)Cc1nc(-c2cccc(OC)c2)oc1C	0	-11	0	4	1	.
O=C(CSc1ncnc2sc3c(c12)CCC3)NCC1CCCO1 (stereo not drawn)	1	-23	-1	2	20*	-3
CC(=O)N1CCOC12CCN(Cc1ccccc1)CC2	0	-9	.	.	.	.
O=c1nc(N2CCCC2)nc(Nc2ccccc2)[nH]1	.	.	1	1	-9	.	Ga16 nonsel ag=3;Ga16 nonsel ant=5
COC(=O)C1=C(C)N(Cc2ccc(C(F)(F)F)cc2)C(=NCC2CC2)NC1c1ccccc1 (stereo not drawn)	28	45	.	.	.	.
O=[N+]([O-])c1[nH]cnc1/C=C/c1ccccc1	.	.	1	4	-6	.	Ga16 nonsel ag=3;Ga16 nonsel ant=13
Cc1c(NC(=O)/C(C#N)=C/C2CC=CCC2)c(=O)n(-c2ccccc2)n1C (stereo not drawn)	17	-5	1	2	-11	.
